Data on three compounds can be found in ChEMBL document CHEMBL1136005 (J Med Chem, 2002).

The nature of data set [1]: Plasma concentration was determined after 1 hr at a dose 30 mg/kg administered orally to rat-8. In kind it is ADME, organism-based. More on the design: dose 30 mg/kg, route oral. As to conditions: po. In outline: (§1)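 Sprague-Dawley rats, n=2 per compound, dosed orally at 30 mg/kg. Plasma drug concentration measured 1 and 8 h after dosing.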
Data set [2] has as its target Platelet-derived growth factor receptor (Homo sapiens, UniProt P09619+P16234). As to the kind of experiment: Concentration required for 50% inhibition against autophosphorylation of Platelet-derived growth factor receptor beta in intact cells using a two site ELISA. Format: cell-based.
A short description of data set [3]: Plasma concentration was determined after 8 hr at a dose 30 mg/kg administered orally to rat-8. As to conditions: po. More on the design: dose 30 mg/kg, route oral. In kind it is ADME, organism-based. In short, it runs like this:
as §1

Data set [4] can be described thus: Plasma concentration was determined after 8 hr at a dose 30 mg/kg administered orally to rat-7. In kind it is ADME, organism-based. More on the design: dose 30 mg/kg, route oral. As to conditions: po. In short, it runs like this: as §1
The nature of data set [5]: Plasma concentration was determined after 1 hr at a dose 30 mg/kg administered orally to rat-7. As to conditions: po. Details: dose 30 mg/kg, route oral. In kind it is ADME, organism-based. In outline: as §1
Data set [6] can be described thus: Plasma concentration was determined after 8 hr at a dose 30 mg/kg administered orally to rat-9. In kind it is ADME, organism-based. More on the design: dose 30 mg/kg, route oral. As to conditions: po. In outline:
as §1

Data set [7] has as its target Macrophage colony-stimulating factor 1 receptor (Homo sapiens, UniProt P07333). As to the kind of experiment: Inhibition of Colony stimulating factor 1 receptor (CSF-1R) autophosphorylation.
The target in another data set is Protein kinase C (PKC). The data set can be described thus: Inhibition of Protein kinase C. In kind it is protein assay. In short, it runs like this:
(§2)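 Substrate phosphorylation measured in an in vitro assay with purified enzyme; IC50 values in µmol/L.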

Data set [8] can be described thus: Plasma concentration was determined after 8 hr at a dose 30 mg/kg administered orally to rat-10. More on the design: dose 30 mg/kg, route oral. As to conditions: po. Format: ADME, organism-based. In outline:
as §1

In data set [9] the target is Fibroblast growth factor receptor (Homo sapiens, UniProt P22607+P11362+P22455+P21802). The data set can be described thus: Inhibition of Fibroblast growth factor receptor autophosphorylation. Format: protein assay.
The nature of data set [10]: pharmacokinetic parameter was evaluated after oral administration of 30 mg/kg to rat. In kind it is ADME, organism-based. More on the design: dose 30 mg/kg, route oral. As to conditions: in vivo. In outline:
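Sprague-Dawley rats, n=3, dosed orally at 30 mg/kg. Plasma drug concentrations were followed to derive Tmax (h), Cmax (µg/mL), T1/2 (h) and AUC0-∞ (µg h/mL).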

For data set [11], the target named is Mitogen-activated protein kinase; ERK1/ERK2 (Homo sapiens, UniProt P27361+P28482). The data set can be described thus: Inhibition of Extracellular signal-regulated kinase (Erk). Format: protein assay. In short, it runs like this:
as §2

The target in data set [12] is T1, Dual specificity mitogen-activated protein kinase kinase 6 (Homo sapiens, UniProt P52564).
T1 sequence (P52564 whole entry): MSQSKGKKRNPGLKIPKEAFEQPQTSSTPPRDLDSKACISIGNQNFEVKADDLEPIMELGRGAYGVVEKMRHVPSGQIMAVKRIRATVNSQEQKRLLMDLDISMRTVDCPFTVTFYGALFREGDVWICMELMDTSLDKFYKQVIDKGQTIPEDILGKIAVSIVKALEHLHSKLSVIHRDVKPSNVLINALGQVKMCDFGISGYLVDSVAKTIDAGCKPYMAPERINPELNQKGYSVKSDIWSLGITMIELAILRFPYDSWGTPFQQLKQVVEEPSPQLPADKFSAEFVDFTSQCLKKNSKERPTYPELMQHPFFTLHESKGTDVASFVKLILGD
The data set can be described thus: Inhibition of Mitogen activated protein kinase kinase 6. In outline: as §2

The target in data set [13] is Proto-oncogene tyrosine-protein kinase Src (Homo sapiens, UniProt P12931). As to the kind of experiment: Inhibition of Src protein tyrosine kinase. In short, it runs like this: as §2
Chain of Proto-oncogene tyrosine-protein kinase Src (P12931 2-536 limits assumed): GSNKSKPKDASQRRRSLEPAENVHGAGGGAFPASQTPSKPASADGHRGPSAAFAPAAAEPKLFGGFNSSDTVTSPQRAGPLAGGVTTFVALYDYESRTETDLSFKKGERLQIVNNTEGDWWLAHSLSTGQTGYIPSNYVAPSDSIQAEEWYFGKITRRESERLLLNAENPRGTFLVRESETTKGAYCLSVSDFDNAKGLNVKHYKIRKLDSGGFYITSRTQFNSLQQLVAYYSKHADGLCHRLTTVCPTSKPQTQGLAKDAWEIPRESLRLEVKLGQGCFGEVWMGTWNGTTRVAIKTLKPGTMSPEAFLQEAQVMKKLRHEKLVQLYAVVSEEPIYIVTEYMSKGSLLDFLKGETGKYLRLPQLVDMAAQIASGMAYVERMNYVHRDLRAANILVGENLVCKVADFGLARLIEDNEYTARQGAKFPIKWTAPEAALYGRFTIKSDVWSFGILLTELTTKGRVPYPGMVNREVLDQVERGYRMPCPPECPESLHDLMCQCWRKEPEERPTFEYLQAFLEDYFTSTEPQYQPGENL
A short description of data set [14]: Plasma concentration was determined after 1 hr at a dose 30 mg/kg administered orally to rat-9. In kind it is ADME, organism-based. More on the design: dose 30 mg/kg, route oral. As to conditions: po. In outline:
as §1

Data set [15] addresses T2, Receptor-type tyrosine-protein kinase FLT3 (Homo sapiens, UniProt P36888).
T2 sequence (P36888 whole entry): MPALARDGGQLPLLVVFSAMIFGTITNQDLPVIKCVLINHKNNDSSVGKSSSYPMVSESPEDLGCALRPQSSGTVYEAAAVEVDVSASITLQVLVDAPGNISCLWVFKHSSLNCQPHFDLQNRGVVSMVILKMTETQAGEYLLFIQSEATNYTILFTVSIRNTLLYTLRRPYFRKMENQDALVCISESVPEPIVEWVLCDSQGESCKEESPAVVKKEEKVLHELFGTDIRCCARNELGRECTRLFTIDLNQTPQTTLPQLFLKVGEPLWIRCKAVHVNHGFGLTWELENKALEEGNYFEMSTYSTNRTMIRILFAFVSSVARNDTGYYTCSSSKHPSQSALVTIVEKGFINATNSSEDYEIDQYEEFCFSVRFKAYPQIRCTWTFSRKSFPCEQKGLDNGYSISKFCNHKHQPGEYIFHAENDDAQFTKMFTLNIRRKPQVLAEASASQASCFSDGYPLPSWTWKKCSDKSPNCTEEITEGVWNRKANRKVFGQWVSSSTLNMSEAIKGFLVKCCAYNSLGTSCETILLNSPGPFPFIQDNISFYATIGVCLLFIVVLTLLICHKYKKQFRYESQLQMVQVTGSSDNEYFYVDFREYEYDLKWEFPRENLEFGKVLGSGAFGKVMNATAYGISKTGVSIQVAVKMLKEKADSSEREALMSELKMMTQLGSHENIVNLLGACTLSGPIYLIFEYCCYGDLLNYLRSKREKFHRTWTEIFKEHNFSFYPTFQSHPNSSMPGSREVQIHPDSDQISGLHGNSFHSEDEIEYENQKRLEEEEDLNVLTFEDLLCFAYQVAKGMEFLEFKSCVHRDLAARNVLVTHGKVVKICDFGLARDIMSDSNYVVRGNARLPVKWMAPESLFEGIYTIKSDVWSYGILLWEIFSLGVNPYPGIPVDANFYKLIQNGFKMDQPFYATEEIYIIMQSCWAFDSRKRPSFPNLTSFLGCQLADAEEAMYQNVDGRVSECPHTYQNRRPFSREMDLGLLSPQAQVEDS
The data set can be described thus: Inhibition of Flt3 autophosphorylation.

Data set [16] addresses Tyrosine-protein kinase ABL (Homo sapiens, UniProt P00519+P42684). The data set can be described thus: Inhibition of Abl tyrosine kinase. In kind it is protein assay. In outline: as §2
The target of data set [17] is Dual specificity mitogen-activated protein kinase kinase 1 (Homo sapiens, UniProt Q02750). As to the kind of experiment: Inhibition of Mitogen activated protein kinase kinase 1. In short, it runs like this: as §2
Chain of Dual specificity mitogen-activated protein kinase kinase 1 (Q02750 whole entry): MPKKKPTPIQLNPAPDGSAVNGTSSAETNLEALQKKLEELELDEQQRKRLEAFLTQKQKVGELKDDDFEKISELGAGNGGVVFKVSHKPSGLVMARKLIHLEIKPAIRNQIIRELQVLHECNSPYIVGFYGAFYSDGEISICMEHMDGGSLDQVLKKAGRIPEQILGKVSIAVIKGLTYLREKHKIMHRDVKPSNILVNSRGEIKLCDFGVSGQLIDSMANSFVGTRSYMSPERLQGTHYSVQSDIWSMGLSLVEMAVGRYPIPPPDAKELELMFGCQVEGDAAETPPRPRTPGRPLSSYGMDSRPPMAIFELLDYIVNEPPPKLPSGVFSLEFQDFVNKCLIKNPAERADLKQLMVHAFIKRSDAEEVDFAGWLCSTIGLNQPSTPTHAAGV
The target of data set [18] is cAMP-dependent protein kinase (PKA) (Homo sapiens, UniProt P22694+P17612+P22612). As to the kind of experiment: Inhibition of Protein kinase A (PKA). Format: protein assay. In outline:
as §2

The next data set concerns the target MAP kinase p38 (Homo sapiens, UniProt O15264+Q15759+Q16539+P53778). The data set can be described thus: Inhibition of Mitogen-activated protein kinase p38. Format: protein assay. In outline:
as §2

Data set [19] has as its target Vascular endothelial growth factor receptor 2 (Homo sapiens, UniProt P35968). The data set can be described thus: Inhibition of Vascular endothelial growth factor receptor 2 (VEGFR-2) autophosphorylation.
The nature of data set [20]: Plasma concentration was determined after 1 hr at a dose 30 mg/kg administered orally to rat-10. In kind it is ADME, organism-based. Details: dose 30 mg/kg, route oral. As to conditions: po. In outline:
as §1

In data set [21] the target is Mitogen-activated protein kinase 8 (Homo sapiens, UniProt P45983). As to the kind of experiment: Inhibition of c-Jun N-terminal kinase (Jnk). In outline: as §2
Chain of Mitogen-activated protein kinase 8 (P45983 whole entry): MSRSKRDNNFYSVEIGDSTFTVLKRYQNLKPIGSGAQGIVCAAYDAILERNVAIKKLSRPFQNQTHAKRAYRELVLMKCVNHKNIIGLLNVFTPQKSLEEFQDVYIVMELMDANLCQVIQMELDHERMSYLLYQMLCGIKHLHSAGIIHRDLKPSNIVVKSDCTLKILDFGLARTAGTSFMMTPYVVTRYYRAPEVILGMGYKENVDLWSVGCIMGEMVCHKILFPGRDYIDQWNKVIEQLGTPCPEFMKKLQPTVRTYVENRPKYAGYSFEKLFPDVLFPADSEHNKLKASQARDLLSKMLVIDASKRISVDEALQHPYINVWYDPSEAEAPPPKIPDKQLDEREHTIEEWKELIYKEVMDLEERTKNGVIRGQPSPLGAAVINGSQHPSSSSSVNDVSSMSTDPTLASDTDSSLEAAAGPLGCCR
Data set [22] concerns the target Platelet-derived growth factor receptor alpha (Homo sapiens, UniProt P16234). As to the kind of experiment: Inhibition of PDGF receptor alpha autophosphorylation.
Data set [23] can be described thus: Plasma concentration was determined after 1 hr at a dose 30 mg/kg administered orally to rat-4. As to conditions: po. In kind it is ADME, organism-based. Details: dose 30 mg/kg, route oral. In outline: as §1
Data set [24] in a line: Plasma concentration was determined after 8 hr at a dose 30 mg/kg administered orally to rat-4. As to conditions: po. Format: ADME, organism-based. Details: dose 30 mg/kg, route oral. In short, it runs like this: as §1
For data set [25], the target named is Mast/stem cell growth factor receptor Kit (Homo sapiens, UniProt P10721). As to the kind of experiment: Inhibition of Mast/stem cell growth factor receptor (c-kit) autophosphorylation.
Chain of Mast/stem cell growth factor receptor Kit (P10721 whole entry): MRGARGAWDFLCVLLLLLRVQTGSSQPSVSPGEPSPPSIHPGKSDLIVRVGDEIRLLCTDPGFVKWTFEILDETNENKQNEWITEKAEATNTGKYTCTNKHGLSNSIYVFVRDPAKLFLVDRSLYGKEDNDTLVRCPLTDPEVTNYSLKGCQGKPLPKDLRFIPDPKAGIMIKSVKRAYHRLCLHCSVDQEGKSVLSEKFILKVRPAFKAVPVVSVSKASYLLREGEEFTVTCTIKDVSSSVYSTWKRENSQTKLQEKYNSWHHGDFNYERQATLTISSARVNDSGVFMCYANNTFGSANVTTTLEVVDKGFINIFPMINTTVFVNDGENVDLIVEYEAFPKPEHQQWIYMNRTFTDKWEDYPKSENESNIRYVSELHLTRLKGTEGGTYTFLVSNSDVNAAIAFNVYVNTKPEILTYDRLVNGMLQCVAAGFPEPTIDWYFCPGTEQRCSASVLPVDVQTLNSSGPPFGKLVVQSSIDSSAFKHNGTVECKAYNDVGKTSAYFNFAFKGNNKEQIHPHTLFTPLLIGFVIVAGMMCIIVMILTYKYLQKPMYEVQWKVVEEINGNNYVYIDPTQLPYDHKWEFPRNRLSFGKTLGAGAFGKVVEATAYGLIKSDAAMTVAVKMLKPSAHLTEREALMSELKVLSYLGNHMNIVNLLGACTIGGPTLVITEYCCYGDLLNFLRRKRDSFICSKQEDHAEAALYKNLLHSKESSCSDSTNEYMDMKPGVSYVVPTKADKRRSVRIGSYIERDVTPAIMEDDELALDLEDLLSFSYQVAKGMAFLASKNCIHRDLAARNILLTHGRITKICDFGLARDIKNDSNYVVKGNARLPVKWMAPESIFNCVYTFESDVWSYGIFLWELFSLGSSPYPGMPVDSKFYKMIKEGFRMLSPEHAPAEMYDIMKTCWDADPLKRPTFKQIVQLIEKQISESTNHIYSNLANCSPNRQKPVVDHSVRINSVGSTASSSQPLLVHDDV
A short description of data set [26]: Plasma concentration was determined after 1 hr at a dose 30 mg/kg administered orally to rat-3. Format: ADME, organism-based. Details: dose 30 mg/kg, route oral. As to conditions: po. In outline: as §1
In data set [27] the target is T3, Dual specificity mitogen-activated protein kinase kinase 3 (Homo sapiens, UniProt P46734).
T3 sequence (P46734 whole entry): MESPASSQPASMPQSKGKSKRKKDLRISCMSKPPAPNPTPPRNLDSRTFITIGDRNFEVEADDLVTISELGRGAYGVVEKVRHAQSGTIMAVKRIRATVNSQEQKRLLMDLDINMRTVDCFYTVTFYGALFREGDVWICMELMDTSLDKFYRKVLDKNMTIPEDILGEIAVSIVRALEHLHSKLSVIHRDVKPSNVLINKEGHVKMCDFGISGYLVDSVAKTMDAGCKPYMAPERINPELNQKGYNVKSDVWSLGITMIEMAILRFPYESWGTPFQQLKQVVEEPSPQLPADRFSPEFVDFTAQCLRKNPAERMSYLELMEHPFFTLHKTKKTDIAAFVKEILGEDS
As to the kind of experiment: Inhibition of Mitogen activated protein kinase kinase 3. In short, it runs like this:
as §2

Data set [28] can be described thus: Plasma concentration was determined after 8 hr at a dose 30 mg/kg administered orally to rat-3. Format: ADME, organism-based. More on the design: dose 30 mg/kg, route oral. As to conditions: po. In short, it runs like this: as §1

Chain of Macrophage colony-stimulating factor 1 receptor (P07333 whole entry): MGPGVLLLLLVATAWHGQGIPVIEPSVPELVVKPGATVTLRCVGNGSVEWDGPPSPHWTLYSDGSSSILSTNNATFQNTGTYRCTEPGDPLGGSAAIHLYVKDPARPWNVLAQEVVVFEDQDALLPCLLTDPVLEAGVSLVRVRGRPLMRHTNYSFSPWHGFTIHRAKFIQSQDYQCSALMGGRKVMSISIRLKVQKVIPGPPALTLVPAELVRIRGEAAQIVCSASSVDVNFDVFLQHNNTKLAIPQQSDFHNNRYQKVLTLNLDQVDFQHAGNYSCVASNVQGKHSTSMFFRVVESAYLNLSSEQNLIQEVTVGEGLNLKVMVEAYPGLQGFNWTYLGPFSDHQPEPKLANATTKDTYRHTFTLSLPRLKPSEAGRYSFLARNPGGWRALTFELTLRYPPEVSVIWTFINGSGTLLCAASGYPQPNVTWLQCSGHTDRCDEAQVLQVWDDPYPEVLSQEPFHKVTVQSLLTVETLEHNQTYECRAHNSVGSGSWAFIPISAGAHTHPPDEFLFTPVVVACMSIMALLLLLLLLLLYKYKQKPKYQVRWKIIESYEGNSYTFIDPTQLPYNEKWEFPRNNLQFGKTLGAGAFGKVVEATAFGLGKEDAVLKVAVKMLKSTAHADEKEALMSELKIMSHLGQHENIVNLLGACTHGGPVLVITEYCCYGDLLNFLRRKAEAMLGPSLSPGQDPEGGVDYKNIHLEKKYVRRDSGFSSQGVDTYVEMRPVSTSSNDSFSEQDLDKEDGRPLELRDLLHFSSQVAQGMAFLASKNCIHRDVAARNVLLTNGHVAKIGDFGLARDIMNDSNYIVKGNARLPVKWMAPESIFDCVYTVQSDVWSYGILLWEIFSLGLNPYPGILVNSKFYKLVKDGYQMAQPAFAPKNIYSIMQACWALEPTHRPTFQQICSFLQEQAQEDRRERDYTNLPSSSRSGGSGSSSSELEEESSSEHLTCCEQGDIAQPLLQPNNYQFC
Chain of Platelet-derived growth factor receptor alpha (P16234 whole entry): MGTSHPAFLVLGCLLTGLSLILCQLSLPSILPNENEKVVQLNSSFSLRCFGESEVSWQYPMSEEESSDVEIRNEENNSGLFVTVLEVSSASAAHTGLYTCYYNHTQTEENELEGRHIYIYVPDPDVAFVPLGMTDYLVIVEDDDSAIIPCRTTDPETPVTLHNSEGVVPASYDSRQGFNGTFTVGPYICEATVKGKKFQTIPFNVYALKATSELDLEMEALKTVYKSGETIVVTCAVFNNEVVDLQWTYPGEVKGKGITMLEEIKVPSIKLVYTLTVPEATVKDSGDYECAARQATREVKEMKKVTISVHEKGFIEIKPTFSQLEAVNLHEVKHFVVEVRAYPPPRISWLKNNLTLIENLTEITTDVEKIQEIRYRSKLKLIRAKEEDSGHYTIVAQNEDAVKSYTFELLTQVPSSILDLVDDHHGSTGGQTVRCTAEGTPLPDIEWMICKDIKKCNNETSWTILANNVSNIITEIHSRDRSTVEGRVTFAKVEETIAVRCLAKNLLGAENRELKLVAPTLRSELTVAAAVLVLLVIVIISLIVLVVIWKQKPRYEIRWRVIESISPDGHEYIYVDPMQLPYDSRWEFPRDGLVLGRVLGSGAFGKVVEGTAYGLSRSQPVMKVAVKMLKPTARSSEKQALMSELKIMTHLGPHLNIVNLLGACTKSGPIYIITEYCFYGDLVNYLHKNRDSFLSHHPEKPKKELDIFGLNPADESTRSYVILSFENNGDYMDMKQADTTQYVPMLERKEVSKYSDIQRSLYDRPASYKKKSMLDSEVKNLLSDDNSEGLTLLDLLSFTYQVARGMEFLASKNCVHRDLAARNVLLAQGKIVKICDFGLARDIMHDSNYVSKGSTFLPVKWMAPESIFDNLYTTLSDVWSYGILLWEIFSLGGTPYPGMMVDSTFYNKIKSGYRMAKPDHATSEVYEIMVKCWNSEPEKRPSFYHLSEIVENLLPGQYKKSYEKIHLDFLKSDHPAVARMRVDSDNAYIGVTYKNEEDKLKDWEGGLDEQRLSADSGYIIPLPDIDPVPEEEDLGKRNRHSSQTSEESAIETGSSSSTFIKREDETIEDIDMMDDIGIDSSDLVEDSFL

Regarding `COc1ccc(CNC(=S)N2CCN(c3ncnc4cc(OC)c(OC)cc34)CC2)cc1`, the concentration at 1 h stood at 2500 ng/mL in data set [1] and 2300 ng/mL in [5]. This compound also returned an IC50 in data set [2] of 100 nM. Moreover, the concentration at 8 h in data set [3] was 500 ng/mL; in data set [4], 400 ng/mL.

For the compound `COc1cc2ncnc(N3CCN(/C(S)=N\Cc4ccc5c(c4)OCO5)CC3)c2cc1OC`, the concentration at 8 h was found to be 2400 ng/mL in [6] and 3600 ng/mL in [8]. The IC50 in data set [7] is greater than 30 µM; at Protein kinase C (PKC), greater than 30 uM l-1; in [9], 160 uM l-1; in data set [11] it was greater than 30 uM l-1; in data set [12], greater than 30 µM; in data set [13], greater than 30 µM. Moreover, the IC50 in [15] is 14.9 µM; in data set [16] it was greater than 30 uM l-1; in data set [17], greater than 30 µM; in data set [18] it was greater than 30 uM l-1; against MAP kinase p38, greater than 30 uM l-1; in data set [19] it was 17.3 µM. Moreover, in [21], the IC50 was greater than 30 µM. In data set [10], this compound showed an AUC of 89900 ng·h/mL. In data set [10], this compound showed a Cmax of 14500 ng/mL. The time to peak (Tmax) in data set [10] turned out to be 3.33 h. Besides, the half-life in data set [10] is 235 min. The concentration at 1 h in data set [14] was found to be 5100 ng/mL; in data set [20], 5900 ng/mL.

For the compound `COc1cc2ncnc(N3CCN(/C(S)=N\Cc4ccccc4)CC3)c2cc1OC`, the IC50 is greater than 30 µM in data set [7]; greater than 30 uM l-1 at Protein kinase C (PKC); greater than 200 uM l-1 in data set [9]; 240 nM in data set [22]; greater than 30 µM in data set [25]; greater than 30 uM l-1 in data set [11]. Besides, the IC50 in data set [12] is greater than 30 µM; in [13], greater than 30 µM; in [15], greater than 30 µM; in data set [17], greater than 30 µM; in data set [27] it was greater than 30 µM; in data set [18], greater than 30 uM l-1. Further, the IC50 on MAP kinase p38 was greater than 30 uM l-1; in [21], greater than 30 µM. For the same compound, the concentration at 1 h in data set [23] amounted to 8100 ng/mL; in [26], 5400 ng/mL. Moreover, the values for the concentration at 8 h in [24] and in data set [28] were 900 ng/mL and 1600 ng/mL, respectively.
